Experimental data reported in ChEMBL document CHEMBL1154352, “Toll-like receptor 7 selective synthetic oligoribonucleotide agonists: synthesis and structure-activity relationship studies” (J Med Chem, 2009).
The source made the active and inactive calls. The rule behind the calls is not given here.

What was measured:
[1] = target: T1, Toll-like receptor 7 (Homo sapiens) (UniProt Q9NYK1); assay: Activation of human TLR7 expressed in HEK293XL assessed as fold induction of NF-kappaB activity at 50 ug/ml after 18 hrs by reporter gene assay relative to control
T1 sequence (whole entry): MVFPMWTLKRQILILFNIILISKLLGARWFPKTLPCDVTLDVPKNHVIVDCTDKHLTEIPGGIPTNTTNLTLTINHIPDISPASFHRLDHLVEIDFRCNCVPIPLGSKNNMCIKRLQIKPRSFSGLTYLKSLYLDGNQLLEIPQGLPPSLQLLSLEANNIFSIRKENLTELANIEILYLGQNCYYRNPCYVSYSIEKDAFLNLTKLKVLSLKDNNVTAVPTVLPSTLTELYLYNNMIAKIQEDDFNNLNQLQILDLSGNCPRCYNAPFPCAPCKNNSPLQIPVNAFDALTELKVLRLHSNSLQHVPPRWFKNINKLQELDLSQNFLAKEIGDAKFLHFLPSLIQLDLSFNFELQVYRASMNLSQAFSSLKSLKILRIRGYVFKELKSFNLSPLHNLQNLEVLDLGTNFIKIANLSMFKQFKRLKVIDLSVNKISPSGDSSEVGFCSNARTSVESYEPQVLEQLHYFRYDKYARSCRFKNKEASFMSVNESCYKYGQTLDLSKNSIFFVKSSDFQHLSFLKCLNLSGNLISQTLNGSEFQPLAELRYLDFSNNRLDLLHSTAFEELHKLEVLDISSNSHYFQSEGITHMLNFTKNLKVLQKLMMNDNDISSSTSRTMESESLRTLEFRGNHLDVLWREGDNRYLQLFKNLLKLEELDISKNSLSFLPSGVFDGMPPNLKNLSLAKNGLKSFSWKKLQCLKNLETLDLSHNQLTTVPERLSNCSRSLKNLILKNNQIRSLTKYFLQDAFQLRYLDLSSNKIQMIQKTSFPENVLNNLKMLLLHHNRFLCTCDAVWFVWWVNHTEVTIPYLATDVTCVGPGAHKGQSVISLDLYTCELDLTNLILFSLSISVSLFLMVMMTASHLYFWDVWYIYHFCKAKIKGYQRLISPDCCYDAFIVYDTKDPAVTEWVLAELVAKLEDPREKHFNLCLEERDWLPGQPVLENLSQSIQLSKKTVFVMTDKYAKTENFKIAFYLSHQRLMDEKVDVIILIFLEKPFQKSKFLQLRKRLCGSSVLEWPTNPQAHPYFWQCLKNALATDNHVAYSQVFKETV
Summary of the method: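 HEK293 cells stably expressing human TLR7 or TLR8, transiently transfected with SEAP reporter plasmid; medium replaced, SIMRA compounds added, 18 h incubation. Supernatant SEAP measured by QuantiBlue; expressed as fold increase in NF-κB activity over PBS control. Tabulated data at 50 μg/mL, representative of three independent experiments.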

Homo sapiens = species: Homo sapiens; assay: Ratio of human TLR7 activity to human TLR8 activity
Summary of the method: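 TLR7/TLR8 ratio computed from fold NF-κB (SEAP reporter) activation in HEK293 cells stably expressing human TLR7 versus TLR8, compounds at 50 μg/mL, 18 h exposure; representative of three independent experiments.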

Splenocyte [2] = assay: Immunomodulatory activity in C57BL/6 mouse splenocytes bearing TLR7 receptor assessed as IL6 release at 100 ug/ml after 24 hrs by ELISA; type: functional, cell-based
Summary of the method: (§1)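 C57BL/6 splenocytes in RPMI 1640 with 10% FBS, penicillin/streptomycin, 2 mM L-glutamine, plated at 5 × 10^6 cells/mL; compounds in PBS added, 37 °C for 24 h. Supernatant IL-12 and IL-6 by ELISA; representative of three independent experiments.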

Splenocyte [3] = assay: Immunomodulatory activity in C57BL/6 mouse splenocytes bearing TLR7 receptor assessed as IL12 release at 100 ug/ml after 24 hrs by ELISA; type: functional, cell-based; summary of the method: as §1
PBMC [4] = assay: Immunomodulatory activity in human PBMC assessed as induction of IFN-alpha at 100 ug/ml after 24 hrs
PBMC [5] = assay: Immunomodulatory activity in human PBMC assessed as induction of IL12 at 100 ug/ml after 24 hrs; type: functional, cell-based
Summary of the method: (§2)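 Human PBMCs plated at 5 × 10^6 cells/mL; compounds dissolved in PBS added at various concentrations, 37 °C for 24 h. Supernatant cytokines/chemokines quantified with human Luminex multiplex kit.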

[6] = target: T2, Toll-like receptor 9 (Mus musculus) (UniProt Q9EQU3); assay: Activation of mouse TLR9 expressed in HEK293 assessed as induction of NF-kappaB activity reporter gene assay; type: cell-based
T2 sequence (whole entry): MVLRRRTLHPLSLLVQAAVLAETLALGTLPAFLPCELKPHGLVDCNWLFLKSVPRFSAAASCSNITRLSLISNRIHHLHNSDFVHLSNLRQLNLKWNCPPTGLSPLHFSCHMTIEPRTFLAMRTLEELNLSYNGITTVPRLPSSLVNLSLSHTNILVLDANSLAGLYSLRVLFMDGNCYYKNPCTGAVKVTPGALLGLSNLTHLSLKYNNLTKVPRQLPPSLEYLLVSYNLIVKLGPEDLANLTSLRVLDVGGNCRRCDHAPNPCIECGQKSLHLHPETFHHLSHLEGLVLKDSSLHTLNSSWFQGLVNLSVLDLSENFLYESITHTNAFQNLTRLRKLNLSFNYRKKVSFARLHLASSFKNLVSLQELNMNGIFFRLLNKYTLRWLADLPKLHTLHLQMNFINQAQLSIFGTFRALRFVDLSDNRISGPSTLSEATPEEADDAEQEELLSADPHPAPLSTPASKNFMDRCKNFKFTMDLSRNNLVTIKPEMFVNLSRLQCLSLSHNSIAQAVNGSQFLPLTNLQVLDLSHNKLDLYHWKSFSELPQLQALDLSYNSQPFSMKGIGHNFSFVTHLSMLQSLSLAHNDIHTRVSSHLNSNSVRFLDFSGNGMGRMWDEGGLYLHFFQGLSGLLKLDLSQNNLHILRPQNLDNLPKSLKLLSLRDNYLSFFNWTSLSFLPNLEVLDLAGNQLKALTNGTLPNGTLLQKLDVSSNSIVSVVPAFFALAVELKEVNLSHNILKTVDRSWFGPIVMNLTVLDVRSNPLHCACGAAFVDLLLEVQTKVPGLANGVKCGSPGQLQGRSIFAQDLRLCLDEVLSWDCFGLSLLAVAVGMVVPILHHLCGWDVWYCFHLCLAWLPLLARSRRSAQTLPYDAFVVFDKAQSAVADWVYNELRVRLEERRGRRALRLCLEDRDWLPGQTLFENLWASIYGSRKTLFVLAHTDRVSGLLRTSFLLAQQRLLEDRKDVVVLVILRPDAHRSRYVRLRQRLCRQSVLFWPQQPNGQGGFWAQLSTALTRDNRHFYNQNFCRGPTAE

PBMC [7] = assay: Immunomodulatory activity in human PBMC assessed as induction of TNFalpha at 100 ug/ml after 24 hrs; type: functional, cell-based; summary of the method: as §2

For Nc1ccn([C@@H]2O[C@H](CO)[C@@H](OP(=O)(S)OC[C@H]3O[C@@H](n4ccc(=O)[nH]c4=O)[C@H](O)[C@@H]3OP(=O)(S)OC[C@H]3O[C@@H](n4ccc5c(=O)[nH]c(N)nc54)[C@H](O)[C@@H]3OP(=O)(S)OC[C@H]3O[C@@H](n4cnc5c(N)ncnc54)[C@H](O)[C@@H]3OP(=O)(S)OC[C@H]3O[C@@H](n4ccc(N)nc4=O)[C@H](O)[C@@H]3OP(=O)(S)OC[C@H]3O[C@@H](n4ccc5c(=O)[nH]c(N)nc54)[C@H](O)[C@@H]3OP(=O)(S)OC[C@H]3O[C@@H](n4cnc5c(N)ncnc54)[C@H](O)[C@@H]3OP(=O)(S)OC[C@H]3O[C@@H](n4ccc5c(=O)[nH]c(N)nc54)[C@H](O)[C@@H]3OP(=O)(S)OC[C@H]3O[C@@H](n4ccc(N)nc4=O)[C@H](O)[C@@H]3OP(=O)(S)OC[C@H]3O[C@@H](n4ccc(=O)[nH]c4=O)[C@H](O)[C@@H]3OP(=O)(S)OC[C@H]3O[C@@H](n4ccc(=O)[nH]c4=O)[C@H](O)[C@@H]3OP(=O)(S)OCC(O)COP(=O)(S)O[C@H]3[C@@H](O)[C@H](n4ccc(=O)[nH]c4=O)O[C@@H]3COP(=O)(S)O[C@H]3[C@@H](O)[C@H](n4ccc(=O)[nH]c4=O)O[C@@H]3COP(=O)(S)O[C@H]3[C@@H](O)[C@H](n4ccc(N)nc4=O)O[C@@H]3COP(=O)(S)O[C@H]3[C@@H](O)[C@H](n4ccc5c(=O)[nH]c(N)nc54)O[C@@H]3COP(=O)(S)O[C@H]3[C@@H](O)[C@H](n4cnc5c(N)ncnc54)O[C@@H]3COP(=O)(S)O[C@H]3[C@@H](O)[C@H](n4ccc5c(=O)[nH]c(N)nc54)O[C@@H]3COP(=O)(S)O[C@H]3[C@@H](O)[C@H](n4ccc(N)nc4=O)O[C@@H]3COP(=O)(S)O[C@H]3[C@@H](O)[C@H](n4cnc5c(N)ncnc54)O[C@@H]3COP(=O)(S)O[C@H]3[C@@H](O)[C@H](n4ccc5c(=O)[nH]c(N)nc54)O[C@@H]3COP(=O)(S)O[C@H]3[C@@H](O)[C@H](n4ccc(=O)[nH]c4=O)O[C@@H]3COP(=O)(S)O[C@H]3[C@@H](O)[C@H](n4ccc(N)nc4=O)O[C@@H]3CO)[C@H]2O)c(=O)n1 (stereo partly specified), the fold change (FC) [1] was 30, the Ratio (Homo sapiens) was 50 and the Activity (Splenocyte [2]) was “Active”. The Activity (Splenocyte [3]) was “Active”, the IFN-alpha (PBMC [4]) was 106 pg/mL and the Activity (PBMC [5]) was 519 pg/mL. The Activity [6] was “inactive” and the Activity (PBMC [7]) was 33.4 pg/mL.
Nc1ccn([C@@H]2O[C@H](COP(=O)(S)O[C@H]3[C@@H](O)[C@H](n4cnc5c(N)ncnc54)O[C@@H]3COP(=O)(S)O[C@H]3[C@@H](O)[C@H](n4ccc5c(=O)[nH]c(N)nc54)O[C@@H]3COP(=O)(S)O[C@H]3[C@@H](O)[C@H](n4ccc(N)nc4=O)O[C@@H]3COP(=O)(S)O[C@H]3[C@@H](O)[C@H](n4ccc5c(=O)[nH]c(N)nc54)O[C@@H]3COP(=O)(S)O[C@H]3[C@@H](O)[C@H](n4ccc(=O)[nH]c4=O)O[C@@H]3COP(=O)(S)O[C@H]3[C@@H](O)[C@H](n4ccc5c(=O)[nH]c(N)nc54)O[C@@H]3COP(=O)(S)O[C@H]3[C@@H](O)[C@H](n4cnc5c(N)ncnc54)O[C@@H]3COP(=O)(S)O[C@H]3[C@@H](O)[C@H](n4cnc5c(N)ncnc54)O[C@@H]3CO)[C@@H](OP(=O)(S)OC[C@H]3O[C@@H](n4ccc(=O)[nH]c4=O)[C@H](O)[C@@H]3OP(=O)(S)OC[C@H]3O[C@@H](n4ccc(=O)[nH]c4=O)[C@H](O)[C@@H]3OP(=O)(S)OCC(O)COP(=O)(S)O[C@H]3[C@@H](O)[C@H](n4ccc(=O)[nH]c4=O)O[C@@H]3COP(=O)(S)O[C@H]3[C@@H](O)[C@H](n4ccc(=O)[nH]c4=O)O[C@@H]3COP(=O)(S)O[C@H]3[C@@H](O)[C@H](n4ccc(N)nc4=O)O[C@@H]3COP(=O)(S)O[C@H]3[C@@H](O)[C@H](n4cnc5c(N)ncnc54)O[C@@H]3COP(=O)(S)O[C@H]3[C@@H](O)[C@H](n4ccc5c(=O)[nH]c(N)nc54)O[C@@H]3COP(=O)(S)O[C@H]3[C@@H](O)[C@H](n4ccc(N)nc4=O)O[C@@H]3COP(=O)(S)O[C@H]3[C@@H](O)[C@H](n4ccc5c(=O)[nH]c(N)nc54)O[C@@H]3COP(=O)(S)O[C@H]3[C@@H](O)[C@H](n4ccc(=O)[nH]c4=O)O[C@@H]3COP(=O)(S)O[C@H]3[C@@H](O)[C@H](n4ccc5c(=O)[nH]c(N)nc54)O[C@@H]3COP(=O)(S)O[C@H]3[C@@H](O)[C@H](n4cnc5c(N)ncnc54)O[C@@H]3COP(=O)(S)O[C@H]3[C@@H](O)[C@H](n4cnc5c(N)ncnc54)O[C@@H]3CO)[C@H]2O)c(=O)n1 (stereo partly specified) was tested, and the fold change (FC) [1] was 20.7, the Ratio (Homo sapiens) was 41.4 and the Activity (Splenocyte [2]) was “Active”. For the same compound, the Activity (Splenocyte [3]) was “Active”, the IFN-alpha (PBMC [4]) was 123 pg/mL and the Activity (PBMC [5]) was 171 pg/mL. For the same compound, the Activity [6] was “inactive” and the Activity (PBMC [7]) was 1.7 pg/mL.
